# Results as given in ChEMBL document CHEMBL1811864 (Bioorg Med Chem, 2011).
# Assays:
# [1] = target: T1, Transcriptional activator protein LasR (Pseudomonas aeruginosa (strain ATCC 15692 / PAO1 / 1C / PRS 101 / LMG12228)) (UniProt P25084); experiment: Antagonist activity at Pseudomonas aeruginosa PAO1 MW1 (pUM15) LasR assessed as inhibition of OdDHL-induced quorum sensing activation at 10 uM after 8 hrs by […] relative to untreated control; assay type: functional
# T1 sequence (whole entry): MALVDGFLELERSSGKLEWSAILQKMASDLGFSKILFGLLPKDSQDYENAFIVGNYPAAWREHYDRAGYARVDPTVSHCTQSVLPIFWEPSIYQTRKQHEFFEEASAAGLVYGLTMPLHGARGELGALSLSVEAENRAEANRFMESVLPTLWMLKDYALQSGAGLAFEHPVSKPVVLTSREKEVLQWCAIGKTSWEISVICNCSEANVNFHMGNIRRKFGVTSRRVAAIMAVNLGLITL
# How it was run: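 P. aeruginosa PAO1 MW1 (pUM15) lacks functional LasI and carries a LasR-responsive promoter driving YFP, so fluorescence is the read-out. Compounds were tested at 10 µM. […] Background from wells with no compound or AHL was subtracted. Assays were done in triplicate.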
# [2] = tested on: Escherichia coli DH5[alpha]; experiment: Agonist activity at Escherichia coli DH5alpha (pJN105L + pSC11) LasR at 10 uM after 8 hrs by beta-galactosidase reporter gene assay relative to OdDHL; assay type: functional
# Aliivibrio fischeri = experiment: Growth inhibition of Vibrio fischeri ESI 114 (delta-LuxI) at 10 uM after 4 to 16 hrs; assay type: organism-based; conditions: in vivo
# How it was run: (§1)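 Bacterial growth was monitored over the reporter gene assay time course (4–16 h) with compounds at 10 µM.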
# [3] = Agonist activity at Escherichia coli DH5alpha (pJN105L + pSC11) LasR after 8 hrs by beta-galactosidase reporter gene assay relative to OdDHL; assay type: functional, Escherichia coli DH5[alpha]
# [4] = target: T2, Transcriptional activator protein LuxR (Aliivibrio fischeri) (UniProt P12746); experiment: Agonist activity at Vibrio fischeri ESI 114 (delta-LuxI) LuxR at 10 uM after 8 hrs by […] relative to […]; assay type: functional
# T2 sequence (whole entry): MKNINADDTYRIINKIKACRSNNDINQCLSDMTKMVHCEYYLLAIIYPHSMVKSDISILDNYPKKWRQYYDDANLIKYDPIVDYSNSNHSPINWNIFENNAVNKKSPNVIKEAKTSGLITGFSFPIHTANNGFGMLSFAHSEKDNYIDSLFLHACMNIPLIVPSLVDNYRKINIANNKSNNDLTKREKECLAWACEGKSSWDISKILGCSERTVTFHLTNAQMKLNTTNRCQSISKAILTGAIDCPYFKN
# How it was run: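 V. fischeri ESI 114 lacking LuxI synthase but keeping its native lux operon; LuxR activity read as luminescence. Compounds were screened at 10 µM alone, without native AHL. Signal was normalized to the native-ligand positive control.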
# [5] = target: T3, Transcriptional activator protein LuxR (Aliivibrio fischeri, UniProt P12746); experiment: Agonist activity at Vibrio fischeri ESI 114 (delta-LuxI) LuxR after 8 hrs by […] relative to […]; assay type: functional
# T3 sequence (P12746 whole entry): T2 sequence (whole entry)
# [6] = target: T4, Transcriptional activator protein TraR (Agrobacterium tumefaciens) (UniProt P33905); experiment: Agonist activity at Agrobacterium tumefaciens WCF (pCF372) TraR at 10 uM after 8 hrs by beta-galactosidase reporter gene assay relative to […]; assay type: functional
# T4 sequence (whole entry): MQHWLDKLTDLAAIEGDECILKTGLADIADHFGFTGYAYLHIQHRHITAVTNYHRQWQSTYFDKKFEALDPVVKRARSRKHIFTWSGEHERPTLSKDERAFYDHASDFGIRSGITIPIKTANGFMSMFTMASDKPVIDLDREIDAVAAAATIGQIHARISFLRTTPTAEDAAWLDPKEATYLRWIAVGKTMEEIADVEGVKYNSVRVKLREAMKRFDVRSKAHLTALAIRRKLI
# [7] = target: T4, Transcriptional activator protein TraR (Agrobacterium tumefaciens); experiment: Antagonist activity at Agrobacterium tumefaciens WCF (pCF372) TraR assessed as inhibition of […]-induced quorum sensing activation at 10 uM after 8 hrs by beta-galactosidase reporter gene assay relative to untreated control; assay type: functional
# Escherichia coli = experiment: Growth inhibition of Escherichia coli DH5alpha (pJN105L + pSC11) at 10 uM after 4 to 16 hrs; assay type: organism-based, DH5[alpha]; conditions: in vivo; how it was run: as §1
# Pseudomonas aeruginosa = experiment: Growth inhibition of Pseudomonas aeruginosa PAO1 MW1 (pUM15) at 10 uM after 4 to 16 hrs; assay type: organism-based; conditions: in vivo; how it was run: as §1
# [8] = target: T2, Transcriptional activator protein LuxR (Aliivibrio fischeri); experiment: Antagonist activity at Vibrio fischeri ESI 114 (delta-LuxI) LuxR assessed as inhibition of […]-induced quorum sensing activation at 10 uM after 8 hrs by […] relative to untreated control; assay type: functional
# [9] = tested on: Agrobacterium tumefaciens; experiment: Growth inhibition of Agrobacterium tumefaciens WCF (pCF372) at 10 uM after 4 to 16 hrs; assay type: organism-based; conditions: in vivo; how it was run: as §1
# [10] = target: T1, Transcriptional activator protein LasR (Pseudomonas aeruginosa (strain ATCC 15692 / PAO1 / 1C / PRS 101 / LMG12228)); experiment: Agonist activity at Pseudomonas aeruginosa PAO1 MW1 (pUM15) LasR at 10 uM after 8 hrs by YFP fluorescence reporter gene assay relative to OdDHL
# [11] = target: T3, Transcriptional activator protein LuxR; experiment: Antagonist activity at Vibrio fischeri ESI 114 (delta-LuxI) LuxR assessed as inhibition of OHHL-induced quorum sensing activation after 8 hrs by […]
# [12] = target: T5, Transcriptional activator protein TraR (Agrobacterium tumefaciens, UniProt P33905); experiment: Agonist activity at Agrobacterium tumefaciens WCF (pCF372) TraR after 8 hrs by beta-galactosidase reporter gene assay relative to OOHL
# T5 sequence (P33905 whole entry): T4 sequence (whole entry)
# [13] = Hydrolytic stability of the compound in Luria-Bertani medium containing Pseudomonas aeruginosa PA01 MW1 (pUM15) assessed as half life by measuring YFP fluorescence; assay type: physicochemical
# [14] = Antagonist activity at Escherichia coli DH5alpha (pJN105L + pSC11) LasR assessed as inhibition of OdDHL-induced quorum sensing activation after 8 hrs by beta-galactosidase reporter gene assay; assay type: functional, Escherichia coli DH5[alpha]
# [15] = target: T5, Transcriptional activator protein TraR; experiment: Antagonist activity at Agrobacterium tumefaciens WCF (pCF372) TraR assessed as inhibition of OOHL-induced quorum sensing activation after 8 hrs by beta-galactosidase reporter gene assay
# [16] = tested on: Escherichia coli DH5[alpha]; experiment: Antagonist activity at Escherichia coli DH5alpha (pJN105L + pSC11) LasR assessed as inhibition of OdDHL-induced quorum sensing activation at 10 uM after 8 hrs by beta-galactosidase reporter gene assay relative to untreated control; assay type: functional
# [17] = target: T6, Transcriptional activator protein LasR (Pseudomonas aeruginosa (strain ATCC 15692 / PAO1 / 1C / PRS 101 / LMG12228), UniProt P25084); experiment: Agonist activity at Pseudomonas aeruginosa PAO1 MW1 (pUM15) LasR assessed as quorum sensing activation after 8 hrs by […]
# T6 sequence (P25084 whole entry): T1 sequence (whole entry)
# [18] = target: T6, Transcriptional activator protein LasR; experiment: Agonist activity at Pseudomonas aeruginosa PAO1 MW1 (pUM15) LasR after 8 hrs by YFP fluorescence reporter gene assay relative to OdDHL
Compound,inhibition [1] [%],Activity [2] [%],Activity (Aliivibrio fischeri),EC50 [3] [nM],Activity [4] [%],Activity [6] [%],inhibition [7] [%],Activity (Escherichia coli),Activity (Pseudomonas aeruginosa),inhibition [8] [%],Activity [9],Activity [10] [%],IC50 [11] [nM],half-life [13] [days],IC50 [15] [µM],other results
O=C(Cc1cccc([N+](=O)[O-])c1)N[C@H]1CCSC1=O,-7,82,Non-toxic,4100,21,1,33,Non-toxic,Non-toxic,19,Non-toxic,5,–,–,–,EC50 [5]: 11 µM
CCCCCC(=O)CC(=O)N[C@H]1CCSC1=O,-8,–,Non-toxic,–,0,50,–,Non-toxic,Non-toxic,99,Non-toxic,3,350,–,–,EC50 [12]: 20 µM
CCCCCCCCCC(=O)CC(=O)N[C@H]1CCSC1=O,–,94,Non-toxic,92,0,1,92,Non-toxic,Non-toxic,99,Non-toxic,88,450,3.43,–,–
CCCCCCCCCC(=O)CC(=O)N[C@H]1CCOC1=O,–,–,–,–,–,–,–,–,–,–,–,–,–,2.01,–,–
CCCCCCC(=O)N[C@H]1CCSC1=O,-8,8,Non-toxic,–,0,0,78,Non-toxic,Non-toxic,78,Non-toxic,0,310,–,10,IC50 [14]: 790 nM; inhibition [16]: 78%
CCCC(=O)CC(=O)N[C@H]1CCSC1=O,–,96,Non-toxic,130,0,1,93,Non-toxic,Non-toxic,62,Non-toxic,76,–,–,3.2,EC50 [17]: 13 µM; EC50 [18]: 13 µM
